Assay outcomes deposited in PubChem by several laboratories.
Most compounds without a hit are left out; they make up all but 10% or so of the library.
WT yeast gro inh: growth inhibition of WT yeast, mitochondrial fusion screen. inhibition, % at 10 µM. actives 2.1% (n = 190,000). mitochondrial fusion phenotypic screen, WT strain; in the data active = inhibition above about 58%; tested in S. cerevisiae
PMI act: activators of human phosphomannose isomerase; P34949; purified human PMI, coupled resazurin fluorescence, 20 min; active compounds read high; 1 = vehicle control, 0 substrate-free wells; AID 1214; actives 0.005% (n = 190,000); activation factor at 20 µM;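 active = activation factor of 2 or more at 20 µM, relative to plate controls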
Target sequence (P34949 whole entry, looked up): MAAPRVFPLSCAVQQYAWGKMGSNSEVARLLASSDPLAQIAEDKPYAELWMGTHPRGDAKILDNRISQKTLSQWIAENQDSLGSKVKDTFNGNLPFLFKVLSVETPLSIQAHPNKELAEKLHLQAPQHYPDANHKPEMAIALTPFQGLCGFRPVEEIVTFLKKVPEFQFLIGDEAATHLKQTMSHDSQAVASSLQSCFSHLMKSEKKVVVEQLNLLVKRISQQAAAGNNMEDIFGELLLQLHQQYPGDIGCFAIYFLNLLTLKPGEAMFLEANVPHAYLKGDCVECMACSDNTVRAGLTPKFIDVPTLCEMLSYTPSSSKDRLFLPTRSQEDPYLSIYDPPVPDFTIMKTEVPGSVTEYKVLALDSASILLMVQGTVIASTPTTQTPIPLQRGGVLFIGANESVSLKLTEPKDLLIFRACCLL
Diaphorase act: counter-screen for diaphorase-based assays: diaphorase activators and chemical reducers; Diaphorase/resazurin coupled assay, resorufin fluorescence, 16 min; active compounds read high; 1 = vehicle wells, 0 = NADH-free wells; activation factor at 20 µM; actives 0.005% (n = 190,000); AID 1229;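 active = diaphorase activity raised at least twofold by the compound at 20 µM; inactive = activation factor below 2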
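Material: Purified diaphorase enzyme from Clostridium kluyveri | Buffer or medium: 50 mM HEPES pH 7.4 with 4.542 mM MgCl2, 0.005% Tween 20 | Times: 16 min enzyme reaction, ambient temperature | Signal: Red resorufin fluorescence at 544/590 nm excitation/emission | Measure: Increased resorufin signal from activators or reducing compounds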
PMI act hi M6P: activators of human phosphomannose isomerase at near-saturating mannose 6-phosphate. AID 1216. P34949. activation factor at 20 µM. actives 0.34% (n = 190,000). coupled PMI enzyme assay, resazurin fluorescence, 20 min; active compounds read high; 1 = untreated enzyme, 0 = substrate-free blank;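 active = activation factor of 2 or more at 20 µM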
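Test system: human phosphomannose isomerase with PGI, G6PDH, diaphorase coupling enzymes / Doses: 20 µM compound, 1% DMSO / Times: enzyme reaction with compound 20 min at room temperature / Measured by: Diaphorase-driven resazurin-to-resorufin fluorescence, excitation 544, emission 590 nm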
Lmaj promast: reduces viability of Leishmania major promastigotes | resazurin fluorescence viability | inhibition, % at 10 µM | actives 9% (n = 200,000) | AID 1063; in the data active = inhibition above about 50%;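 also: promastigotes grown with compound for 44 hours at 28 °C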
Of the large screens only hits and unclear results are named; the others gave an inactive call.

CCCCCCn1c(SCCCC)nc2c1c(=O)[nH]c(=O)n2C	none
CC1CN(CCCOc2ccc([N+](=O)[O-])cc2)CC(C)O1 (stereo not drawn)	Lmaj promast 91
O=C(COC(=O)c1ccc(Br)cc1)Nc1ccccc1Br	none
CN(C)CCCNC(=S)N1CCn2c(nc3ccccc32)C1	Lmaj promast 51.4
COc1ccc(CC2(CO)CCN(Cc3ccncc3)CC2)cc1	Lmaj promast 89
COc1ccc(C(=O)N2CCCN(C)CC2)cc1S(=O)(=O)N1CCCc2ccccc21	Lmaj promast 55
ON/C=N/C(=S)Nc1ncc(C(F)(F)F)cc1Cl	Lmaj promast 90
CCOP(=O)(OCC)c1nc(-c2cccc3ccccc23)oc1NCCc1ccc(OC)cc1	WT yeast gro inh 70.2, Lmaj promast 96.9
O=C(COC(=O)c1cc2ccccc2cc1O)Nc1cccnc1Cl	Lmaj promast 62.9
CCOc1cc(CNC2CCCC2)ccc1OCc1ccccc1Cl	Lmaj promast 100.2
Cn1c(CN2CCCC(C(=O)c3ccc4c(c3)OCO4)C2)nc2ccccc21 (stereo not drawn)	none
CCc1ccccc1NC(=S)N(Cc1cccnc1)Cc1ccco1	Lmaj promast 98.8
Cc1ccc(NC(=O)c2c(Cl)nc3ccccn23)cc1	none
CCCC(=O)N1CCN(c2ccc(NC(=O)c3ccc(Br)o3)cc2)CC1	none
CC(C)n1nc(C(=O)OCn2nnc3ccccc3c2=O)c2ccccc2c1=O	none
C=CCNC(=O)CC(=O)N/N=C/c1cccs1	none
O=C(C(Cc1ccccc1)N1C(=O)C2C3CCC(C3)C2C1=O)N1CCCCC1 (stereo not drawn)	none
Cc1ccc(NC(=O)C2CCN(S(=O)(=O)c3c(C)noc3/C=C/c3ccco3)CC2)nc1	none
O=C(O)C1=C(C(=O)Nc2cc(C(F)(F)F)ccc2Cl)CCCC1	none
CSc1cccc(NC(=S)N(CCCN2CCCC2)Cc2cccs2)c1	Lmaj promast 99
CN1CCN(c2ccc(Cl)cc2NC(=O)c2ccc(S(=O)(=O)N(C)C)cc2)CC1	Lmaj promast 99.7
CCOC(=O)N1CCOCCOCCN(C(=O)OCC)CCOCC1	none
O=C(Nc1cccc(S(=O)(=O)NCc2ccco2)c1)c1cc(-c2ccc(F)cc2)nc2ccccc12	Lmaj promast 98
O=C(Nc1ccc(N2CCCC2)cc1)C(Cl)c1ccccc1 (stereo not drawn)	Lmaj promast 99
CCOC(=O)C1=C(C)Nc2ncnn2C1c1cccnc1 (stereo not drawn)	none
C=CCn1c(CNC(=O)c2ccccc2F)nnc1SCC(=O)NC(C)c1ccccc1 (stereo not drawn)	none
Cc1ccc(N=Cc2c(O)n(-c3ccc4c(c3)OCO4)c(=O)c3ccccc23)cc1	WT yeast gro inh 73.0
CC(=O)Nc1ccc(S(=O)(=O)N2CCN(c3cnn(C)c(=O)c3Cl)CC2)cc1	none
CCOC(=O)c1c(NC(=O)c2ccc(N3C(=O)[C@@H]4[C@H](C3=O)[C@H]3C=C[C@@H]4C3)cc2)sc2c1CCCC2	none
Cc1cc(N2CCN(C(c3ccccc3)c3ccc(Cl)cc3)CC2)n2ncnc2n1 (stereo not drawn)	WT yeast gro inh 74
O=C(/C=C/c1ccc([N+](=O)[O-])s1)N1CCCCC1	Lmaj promast 98
CCc1cc(C(=O)N2CCCC(CCC(=O)NCc3cccc(OC)c3)C2)no1 (stereo not drawn)	none
Cc1ccccc1OCC(=O)N/N=C/C=C/c1ccccc1	none
COc1cccc(NC(=S)N(CCN(C)C)C(C)c2ccco2)c1 (stereo not drawn)	none
COc1ccc(OC)c(S(=O)(=O)N2CCc3ccccc32)c1	Lmaj promast 95
COc1cccc(-n2c(SCC(N)=O)nnc2-c2ccncc2)c1	none
CCOC(=O)c1c(NC(=S)Nc2ccccc2)sc2c1CCN(CC)C2	Lmaj promast 98
O=[N+]([O-])c1ccc(C(=S)N2CCCC2)cc1	none
CCCCNCCOc1ccccc1-c1ccccc1	Lmaj promast 97
